Measurements as given in ChEMBL document CHEMBL1240495, “Alpha,beta-unsaturated N-acylpyrrole peptidyl derivatives: new proteasome inhibitors” (J Med Chem, 2010).
Peptide text beside a SMILES is read from it. * marks the point of attachment. Cbz = O=C(OCc1ccccc1)*

Key:
[1] = Inhibition of chymotrypsin-like activity of 20S proteasome in human LCL cells after 12 hrs
[2] = Inhibition of trypsin-like activity of 20S proteasome beta2 from human LCL cells after 30 mins
[3] = system: 20S proteasome beta1 subunit (Homo sapiens); assay: Inhibition of PGPH catalytic activity of 20S proteasome beta1 in human LCL cells after 12 hrs
[4] = system: 20S proteasome beta5 subunit (Homo sapiens); assay: Inhibition of chymotrypsin-like activity of 20S proteasome beta5 in human LCL cells after 12 hrs by in vivo assay
[5] = Inhibition of trypsin-like activity of 20S proteasome beta 2 in human LCL cells after 12 hrs by in vivo assay
In short: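 LCLs exposed to inhibitor for 12 h at 37 °C. Proteasomes then partially purified and incubated 30 min at 37 °C in activity buffer with Suc-LLVY-AMC (chymotrypsin-like), Boc-LRR-AMC (trypsin-like) or Z-LLE-AMC (postacidic). Fluorescence read at ex 360/em 465 nm.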

[6] = system: 20S proteasome beta1 subunit (Homo sapiens); assay: Inhibition of PGPH catalytic activity of 20S proteasome beta1 in human LCL cells after 12 hrs by in vivo assay
JIYOYE = assay: Cytotoxicity against human Jijoye cells at 10 uM after 3 days by trypan blue exclusion assay; format: cell-based; conditions: 72 h
In short: (§1)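 LCL and Burkitt's lymphoma JiJoye cells seeded in duplicate at 50 × 10³ cells/mL in medium with 10% FCS. Exposed to 0.1–10 μM compound or medium alone. Viability and proliferation followed for 3 days by Trypan blue exclusion and cell counting.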

[7] = Cytotoxicity against human LCL cells at 10 uM after 3 days by trypan blue exclusion assay; format: cell-based; conditions: 72 h
In short: as §1

SMILES	IC50 [1] [nM]	IC50 [2] [nM]	IC50 [3] [nM]	IC50 [4] [nM]	IC50 [5] [nM]	IC50 [6] [nM]	Activity (JIYOYE)	Activity [7]
CC(C)C[C@@H](/C=C/C(=O)n1cccc1)NC(=O)[C@H](CC(C)C)NC(=O)[C@H](CC(C)C)NC(=O)CCCCCCCNC(=O)OCc1ccccc1	> 10000	> 10000	62	> 10000	> 10000	116	–	–
CC(C)C[C@@H](/C=C/C(=O)n1cccc1)NC(=O)[C@H](CC(C)C)NC(=O)[C@H](CC(C)C)NC(=O)OCc1ccccc1	7890	> 10000	91	–	–	–	–	–
Cc1c(O)cccc1C(=O)N[C@H](C(=O)N[C@@H](CO)C(=O)N[C@H](/C=C/C(=O)n1cccc1)CC(C)C)C(C)C	> 10000	> 10000	178	–	–	–	–	–
CC[C@H](C)[C@H](NC(=O)[C@H]([C@@H](C)CC)N(C)C(C)=O)C(=O)N[C@H](C(=O)N[C@@H](CC(C)C)C(=O)[C@@]1(C)CO1)[C@@H](C)O [EPOXOMYCIN]	5	–	–	–	–	–	–	–
CC(C)C[C@@H](C=O)NC(=O)[C@H](CC(C)C)NC(=O)[C@H](CC(C)C)NC(=O)OCc1ccccc1 [MG-132] (Cbz-Leu-Leu-Leu-aldehyde)	2	1080	–	–	–	–	–	–

More lines, main results first:

IC50 [1] [nM]	IC50 [2] [nM]	IC50 [3] [nM]	IC50 [4] [nM]	IC50 [5] [nM]	IC50 [6] [nM]	SMILES	Activity (JIYOYE)	Activity [7]
> 10000	> 10000	155	–	–	–	CC(C)C[C@@H](/C=C/C(=O)n1cccc1)NC(=O)[C@H](CC(C)C)NC(=O)[C@H](CC(C)C)NC(=O)CCCCCNC(=O)OCc1ccccc1	–	–
> 10000	> 10000	97	> 10000	> 10000	147	CC(C)C[C@@H](/C=C/C(=O)n1cccc1)NC(=O)[C@H](CO)NC(=O)[C@@H](NC(=O)CCCCCNC(=O)OCc1ccccc1)C(C)C	–	–
5080	> 10000	36	> 10000	> 10000	58	CC(C)C[C@@H](/C=C/C(=O)n1cccc1)NC(=O)[C@H](CO)NC(=O)[C@@H](NC(=O)CCCCCCCNC(=O)OCc1ccccc1)C(C)C	Not Active	Not Active
3630	> 10000	65	5600	> 10000	135	Cc1c(O)cccc1C(=O)N[C@@H](CC(C)C)C(=O)N[C@@H](CC(C)C)C(=O)N[C@H](/C=C/C(=O)n1cccc1)CC(C)C	Not Active	Not Active
> 10000	> 10000	122	–	–	–	CC(C)C[C@@H](/C=C/C(=O)n1cccc1)NC(=O)[C@H](CO)NC(=O)[C@@H](NC(=O)OCc1ccccc1)C(C)C	–	–
